An excerpt weighted towards active compounds, which were near 5.6% of everything screened.
CHOP inhibitor: blocks CHOP induction under ER stress; AID 2732; CHO-K1 CHOP-promoter luciferase, tunicamycin-induced, 15-18 h; inhibition, % at 10 µM; hit rate 3.8% among 220,000;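 active = compounds that reduced the stress-induced luciferase reporter signal by more than about 70% of percent inhibition, limit read from the data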;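 note: 0% = tunicamycin plus vehicle and 100% = wells without tunicamycin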
aDG glyco up: increases alpha dystroglycan glycosylation; Pro5-aDG cells, alpha-DG glycosylation AlphaScreen (IIH6); 0% Pro5, 100% B10-LARGE cell signal; activation, % at 10 µM; hit rate 0.22% among 360,000;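 active = activation of at least 8% versus controls, or a plate z-score of at least 8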;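 note: Pro5 are CHO cells carrying HIG-tagged alpha-DG that lacks glycosylation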
MPTP block: blocks calcium-induced mitochondrial swelling. isolated mouse mitochondria, Ca2+ swelling absorbance, 30 min. inhibition, % at 10 µM. hit rate 1.4% among 360,000;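 active = inhibition of 50% or more, scaled per plate between neutral and stimulator controls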;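 note: 0% = DMSO wells given calcium and 100% = 1 mM EGTA wells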
NR3A LBD binder: modulators (binders) of human NR3A ligand-binding domain. Tm shift relative to glycine control, % at 25 µM. NR3A LBD differential scanning fluorimetry, Tm shift; 0% = protein alone, 100% = glycine-bound protein. AID 1259313. hit rate 2.5% among 340,000;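 active = melting temperature shift of at least 10% of the positive control shift, at one fixed dose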
UPR XBP1 act: adaptive UPR (XBP1) activation. CHO-XBP1 luciferase reporter, IRE1-XBP1 UPR activation, luminescence; percent of tunicamycin response, DMSO as zero. activation, % at 20 µM. hit rate 0.33% among 330,000;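 active = versus positive control, 20 µM dose yields 30% or more activation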;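 note: 100% = tunicamycin at 10 µg/mL and 0% = DMSO only wells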
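Assay system: CHO-XBP1 luciferase reporter cells; Schedule: 6 h treatment, 37 °C; Detection: glow luminescence from Steady-Glo reagent; Benchmarks: high control tunicamycin 10 µg/mL final, low control DMSO vehicle only.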
CHOP UPR activ: activators of apoptotic arm of unfolded protein response (CHOP); CHO-CHOP luciferase reporter, UPR activation, luminescence; percent of tunicamycin response over DMSO baseline; activation, % at 10 µM; hit rate 0.34% among 330,000;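 active = at 10 µM dose, activation of 40% or more, normalized to positive control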;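 note: 100% = tunicamycin at 10 µg/mL and 0% = DMSO alone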
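assay system = CHO CHOP reporter cells | amount = 500 CHO-CHOP cells per well | buffer or medium = F12 with 10% FBS | incubation = 16-18 h cell attachment, then 6 h compound exposure, 37 °C | detection = luminescence read with Steady-Glo | read-out = percent activation relative to tunicamycin control | controls = tunicamycin high control, DMSO low control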
Active calls of the source: *; · = not tested or not shown.

SMILES | CHOP inhibitor | aDG glyco up | MPTP block | NR3A LBD binder | UPR XBP1 act | CHOP UPR activ
CC(C)(C)C(=O)N1CCN(c2ccc(NC(=O)c3ccco3)cc2)CC1 | · | 0 | 1 | 3 | 1 | 0
O=S(=O)(c1cccc(F)c1)N1CCCN(c2ccc(C(F)(F)F)cn2)CC1 | 9 | 0 | 1 | 1 | -1 | 1
Cc1nc(-c2ccccn2)nc(N(C)c2ccccc2)c1Cl | · | 3 | 1 | 1 | 11 | 18
Cc1ccc(S(=O)(=O)Nc2ccc(NC(=O)CN3CCCCC3)c(Cl)c2)cc1 | 95* | -1 | 12 | -3 | 1 | 0
CC1CCN(C(=O)c2cc3nc(-c4ccccc4)cc(-c4ccccc4)n3n2)CC1 | 75* | 1 | 2 | 0 | -1 | 0
CC(=O)c1ccc(NC(=O)CSC2=NS(=O)(=O)c3cc(Cl)ccc3N2)cc1 | · | 0 | -2 | 12* | 1 | 0
Cc1ccc(N2CCN(S(=O)(=O)c3nnc(NC(=O)c4ccccc4)s3)CC2)cc1 | · | 0 | 3 | 10* | 2 | -1
O=C(CN1c2ccccc2Sc2ccccc21)N/N=C/c1ccc([N+](=O)[O-])cc1 | 47 | 0 | 6 | 32* | 1 | -2
O=C(NCc1ccc2c(c1)OCO2)c1nnc(Cc2ccc(F)cc2)o1 | 26 | 0 | -2 | -1 | 2 | 1
Cc1ccc(C(C(=O)NC2CCCC2)N(Cc2ccc(F)cc2)C(=O)c2csnn2)o1 (centres undefined) | 71* | 0 | 0 | 2 | 2 | -1
COC(C[C@H](O)C[C@H](O)[C@H](C)OCc1ccccc1)OC | -4 | 0 | 0 | -2 | 1 | 0
COc1ccc(-c2nc(-c3cccc(C)c3)nc(Cl)c2C#N)cc1 | 8 | · | · | · | · | ·
COc1cc(OC)cc(C(=O)N[C@H](C(=O)OCC(=O)Nc2cccnc2Cl)C(C)C)c1 | · | 0 | 0 | -2 | -1 | -1
Oc1ccc(/C=N/NC(=S)Nc2cccnc2)cc1O | 16 | 0 | -1 | -14 | -1 | 2
CC(C(=O)N(C1CC1)C1(C(=O)Nc2ccccc2)CCCC1)N1C(=O)c2ccccc2C1=O (centres undefined) | 74* | 0 | -2 | 0 | -4 | -2
Cc1sc2nc[nH]c(=S)c2c1-c1ccccc1 | -1 | 0 | 0 | -2 | 1 | 1
C#CCN(Cc1ccccc1)S(=O)(=O)C=C | · | · | · | 1 | 2 | 4
COc1ccc2oc(=O)c(C(=O)N3CCN(C(=O)c4ccco4)CC3)cc2c1 | · | 0 | 1 | -1 | -6 | 3
CCOC(=O)c1ccc(NC(=O)/C=C/c2cccs2)cc1 | -12 | 2 | 1 | 23* | -1 | 11
O=C(O)c1ccc(COc2ccccc2C=C2C(=O)c3ccccc3C2=O)cc1 | 18 | 0 | 1 | 29* | 2 | -1
CC(=O)Nc1cccc(C(=O)OCC(=O)N2CCC(c3ccccc3)=N2)c1 | · | 0 | -3 | -2 | 4 | 2
COc1ccc(N=CC2=C(Nc3ccc(OC)cc3)c3c(C)nn(-c4ccccn4)c3CC2)cc1 | · | · | · | · | 6 | 59*
N#Cc1cn(CCOc2ccccc2F)c2ccccc12 | 74* | 0 | 1 | -12 | 4 | 3
Cc1ccc(Sc2cnc3ccccc3n2)cc1 | 86* | 0 | 0 | 0 | 1 | 3
O=C(Nc1nc(-c2ccc([N+](=O)[O-])cc2)cs1)c1c(F)cccc1F | 12 | 0 | 1 | -1 | -2 | 1
SMILES | CHOP inhibitor | aDG glyco up | MPTP block | NR3A LBD binder | UPR XBP1 act | CHOP UPR activ
Cc1nn(-c2ccccc2)c(N2CCCC2)c1/C=N/NC(=O)c1cccc(S(=O)(=O)Nc2ccc(Cl)cc2)c1 | 48 | 0 | 20 | 13* | 0 | 3
Cc1c(NC(=O)Nc2ccc(C#N)cc2)c(=O)n(-c2ccccc2)n1C | · | 0 | 1 | -2 | 4 | 6
O=c1[nH]c(/C=C/c2cccc3ccccc23)nc2ccccc12 | -26 | 0 | 0 | -2 | 0 | 3
COc1ccc(NC(=S)NNC(=O)CNc2ccc(Cl)cc2)cc1 | 31 | 0 | 2 | 12* | 0 | -1
CCCCCC(=O)Nc1ccc(N2CCOCC2)c(S(=O)(=O)Nc2ccc(OC)cc2)c1 | · | 0 | -1 | -8 | -3 | 3
O=C(Cn1c(COc2ccccc2)nc2ccccc21)Nc1cccc(Cl)c1 | 78* | 0 | 35 | -7 | 6 | 1
Cc1cc(S(=O)(=O)Nc2ccc(C(=O)NCc3ccncc3)cc2)ccc1F | · | 0 | 0 | 3 | 0 | 1
CN1CCN(S(=O)(=O)c2ccc(Sc3nnnn3-c3ccccc3)c([N+](=O)[O-])c2)CC1 | 107* | 0 | 0 | 0 | -8 | 25
O=C(N/N=C/c1cc([N+](=O)[O-])ccc1O)c1c[nH]c2ccccc12 | 81* | 0 | 5 | 27* | -1 | -1
CCOC(=O)CNc1nc(C(C)(C)C)nc2c1nnn2Cc1ccccc1Cl | 81* | 0 | 4 | -1 | 1 | -1
O=C(NCc1ccc2c(c1)OCO2)c1cc(-c2ccccc2)nn1CC1CC(c2cccnc2)=NO1 (centres undefined) | · | 0 | 0 | 0 | -3 | 1
COc1cc(OC)cc(C(=O)Nc2ccc(C(=O)Nc3ccccc3OC)cc2)c1 | · | 0 | 1 | 35* | -4 | 1
Nc1nc(COc2ccc(F)cc2Cl)nc(N2CCCCC2)n1 | 47 | 0 | -1 | 1 | -4 | -1
CCN(CC)C(=O)CN(c1ccc(F)c(Cl)c1)S(C)(=O)=O | 76* | 0 | -2 | 1 | 1 | 2
O=[N+]([O-])c1ccc(O)c(C=NNc2ccc(S(=O)(=O)O)cc2)c1 | · | 0 | -1 | -14 | · | ·
c1ccc(CNc2ncnc3sccc23)cc1 | · | 2 | 26 | 1 | -5 | -1
N#Cc1ccc(-c2nc3ccc(Br)cn3c2Cc2ccccc2)cc1 | · | 0 | -2 | · | · | ·
O=C(COc1ccccc1)Nc1cccc(-c2nn[nH]n2)c1 | · | 0 | -1 | 7 | -3 | -1
CCCn1nnnc1NCc1ccc(C(C)C)cc1 | · | 0 | 1 | -2 | 0 | 0
Cc1nnc(-c2cccc(Br)c2)c2cn(-c3cccc(Br)c3)nc12 | 75* | 0 | 23 | -3 | 1 | 1
Cc1c(C(=O)N2CCCCC2)c(S(=O)(=O)Nc2ccc(F)cc2F)c(C)n1C | · | 0 | 0 | -3 | -4 | -3
O=C(CSc1ncnc2c1cnn2-c1ccc(F)cc1)NCc1ccc2c(c1)OCO2 | 89* | 0 | 5 | 0 | 1 | 2
CCOC(=O)c1ccc(NC(=O)NC2=NCCS2)cc1 | · | 0 | -1 | · | · | ·
Cc1ccc(S(=O)(=O)N(C)C)cc1NC(=S)Nc1ccc2[nH]c(=O)[nH]c2c1 | -6 | 1 | -2 | -1 | 0 | 2
CC1=CC(=C(C#N)C#N)C=C(C)N1CCN1CCN(C(=O)Nc2ccc(Cl)c(Cl)c2)CC1 | -26 | 0 | 8 | 18* | -5 | -2

Compound activity as filed in PubChem BioAssay.
